# Columns and labels:
# [1] = target: Muscarinic acetylcholine receptor M3 (Homo sapiens) (UniProt P20309); test: Displacement of [3H]quinuclidinyl benzylate from human muscarinic M3 receptor expressed in CHO cells at 10 uM; assay type: cell-based
# [2] = target: T1, Muscarinic acetylcholine receptor M5 (Homo sapiens) (UniProt P08912); test: Displacement of [3H]quinuclidinyl benzylate from human muscarinic M5 receptor expressed in CHO cells at 10 uM; assay type: cell-based
# T1 sequence (whole entry): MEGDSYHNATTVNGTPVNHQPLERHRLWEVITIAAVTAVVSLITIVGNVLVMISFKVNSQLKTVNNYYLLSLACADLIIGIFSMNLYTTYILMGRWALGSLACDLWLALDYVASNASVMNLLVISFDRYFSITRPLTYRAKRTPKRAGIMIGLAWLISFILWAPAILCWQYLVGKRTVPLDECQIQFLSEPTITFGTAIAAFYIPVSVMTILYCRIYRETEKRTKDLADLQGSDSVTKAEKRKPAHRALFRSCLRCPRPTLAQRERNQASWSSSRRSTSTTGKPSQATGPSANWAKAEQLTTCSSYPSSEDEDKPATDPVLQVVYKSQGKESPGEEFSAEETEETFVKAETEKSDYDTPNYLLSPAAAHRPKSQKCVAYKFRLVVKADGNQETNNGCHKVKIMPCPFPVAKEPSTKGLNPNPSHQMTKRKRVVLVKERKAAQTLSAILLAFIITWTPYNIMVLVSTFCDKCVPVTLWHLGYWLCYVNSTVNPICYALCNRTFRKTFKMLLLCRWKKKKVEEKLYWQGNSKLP
# Procedure, shortened: (§1)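 Single-concentration preliminary screen on membranes of transfected CHO cells expressing human M2 or M5 receptors, labelled with [3H]quinuclidinyl benzylate. Read-out was percent inhibition of radioligand binding.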
# [3] = target: T2, Muscarinic acetylcholine receptor M2 (Homo sapiens) (UniProt P08172); test: Displacement of [3H]quinuclidinyl benzylate from human muscarinic M2 receptor expressed in CHO cells at 10 uM; assay type: cell-based; procedure, shortened: as §1
# T2 sequence (whole entry): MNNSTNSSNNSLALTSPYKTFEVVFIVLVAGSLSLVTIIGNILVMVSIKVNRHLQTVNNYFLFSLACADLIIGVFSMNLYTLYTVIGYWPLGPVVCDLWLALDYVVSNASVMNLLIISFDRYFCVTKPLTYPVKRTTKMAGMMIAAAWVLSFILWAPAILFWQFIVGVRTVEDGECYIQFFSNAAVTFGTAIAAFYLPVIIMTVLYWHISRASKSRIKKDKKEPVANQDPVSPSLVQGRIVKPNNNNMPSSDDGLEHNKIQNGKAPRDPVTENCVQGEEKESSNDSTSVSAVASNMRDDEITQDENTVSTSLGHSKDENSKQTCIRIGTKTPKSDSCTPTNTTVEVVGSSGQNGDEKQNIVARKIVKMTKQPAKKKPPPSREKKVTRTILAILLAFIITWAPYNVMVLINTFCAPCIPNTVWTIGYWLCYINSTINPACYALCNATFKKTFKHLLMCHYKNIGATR
# [4] = target: Neuronal acetylcholine receptor subunit alpha-7 (Rattus norvegicus, UniProt Q05941); test: Displacement of [125I]-alpha-Bungarotoxin from alpha7 nAChR rat cortical membranes by gamma counting; assay type: cell membranes, Membrane
# Sequence of Neuronal acetylcholine receptor subunit alpha-7 (Q05941 whole entry): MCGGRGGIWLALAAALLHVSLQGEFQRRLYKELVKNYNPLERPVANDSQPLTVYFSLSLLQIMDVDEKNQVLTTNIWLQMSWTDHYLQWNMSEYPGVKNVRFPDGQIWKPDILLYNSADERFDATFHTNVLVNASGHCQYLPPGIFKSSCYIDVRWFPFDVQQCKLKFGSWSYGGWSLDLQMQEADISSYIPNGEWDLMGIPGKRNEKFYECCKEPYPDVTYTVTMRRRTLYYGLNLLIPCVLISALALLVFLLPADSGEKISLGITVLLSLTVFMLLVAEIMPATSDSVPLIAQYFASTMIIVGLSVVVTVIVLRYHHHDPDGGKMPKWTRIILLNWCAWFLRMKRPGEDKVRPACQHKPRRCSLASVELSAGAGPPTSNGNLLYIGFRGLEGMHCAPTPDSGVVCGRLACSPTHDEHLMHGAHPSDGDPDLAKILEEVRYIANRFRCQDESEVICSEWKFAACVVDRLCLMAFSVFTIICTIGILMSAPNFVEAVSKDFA
# Procedure, shortened: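 Rat cortex membranes, prepared by twice-repeated homogenisation and high-speed centrifugation, were pre-incubated with compound for 30 min at r.t. Filtered on PEI-soaked GF/C filters and gamma counted. Ki from three independent competition experiments, fitted together with three saturation experiments by non-linear least squares (LIGAND).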
# [5] = target: T3, Muscarinic acetylcholine receptor M1 (Homo sapiens) (UniProt P11229); test: Displacement of [3H]quinuclidinyl benzylate from human muscarinic M1 receptor expressed in CHO cells at 10 uM; assay type: cell-based
# T3 sequence (whole entry): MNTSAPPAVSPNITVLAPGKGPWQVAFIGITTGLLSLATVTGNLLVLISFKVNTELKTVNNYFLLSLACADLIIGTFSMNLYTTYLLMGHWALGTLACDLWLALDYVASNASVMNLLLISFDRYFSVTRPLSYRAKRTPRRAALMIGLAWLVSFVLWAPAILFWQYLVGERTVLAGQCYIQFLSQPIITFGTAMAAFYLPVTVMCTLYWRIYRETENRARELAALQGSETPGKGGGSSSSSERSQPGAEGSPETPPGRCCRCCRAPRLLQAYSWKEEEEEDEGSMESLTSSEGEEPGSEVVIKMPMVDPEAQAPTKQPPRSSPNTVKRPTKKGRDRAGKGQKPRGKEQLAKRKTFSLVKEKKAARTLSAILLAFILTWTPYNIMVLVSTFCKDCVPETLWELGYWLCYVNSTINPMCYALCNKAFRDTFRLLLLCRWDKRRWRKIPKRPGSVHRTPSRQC
# [6] = target: T4, Muscarinic acetylcholine receptor M4 (Homo sapiens) (UniProt P08173); test: Displacement of [3H]quinuclidinyl benzylate from human muscarinic M4 receptor expressed in CHO cells at 10 uM; assay type: cell-based
# T4 sequence (whole entry): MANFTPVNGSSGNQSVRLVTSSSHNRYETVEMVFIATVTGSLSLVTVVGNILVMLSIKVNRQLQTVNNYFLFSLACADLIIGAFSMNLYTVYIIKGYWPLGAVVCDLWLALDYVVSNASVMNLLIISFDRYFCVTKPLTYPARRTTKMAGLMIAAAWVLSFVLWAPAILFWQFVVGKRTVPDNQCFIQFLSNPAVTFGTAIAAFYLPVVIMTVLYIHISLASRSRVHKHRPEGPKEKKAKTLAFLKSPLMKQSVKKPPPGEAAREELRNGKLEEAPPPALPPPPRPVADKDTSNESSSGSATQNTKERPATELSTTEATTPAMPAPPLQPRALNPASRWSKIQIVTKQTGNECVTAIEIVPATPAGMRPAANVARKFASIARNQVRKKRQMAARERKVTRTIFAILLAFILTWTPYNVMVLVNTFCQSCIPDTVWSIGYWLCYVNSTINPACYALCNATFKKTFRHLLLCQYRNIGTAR
# [7] = target: Neuronal acetylcholine receptor; alpha4/beta2 (Rattus norvegicus, UniProt P09483+P12390); test: Displacement of [3H]epibatidine from alpha4beta2 nAChR in rat cortical membranes by beta counting; assay type: cell membranes, Membrane
# Sequence of Neuronal acetylcholine receptor; alpha4/beta2 (P09483 whole entry): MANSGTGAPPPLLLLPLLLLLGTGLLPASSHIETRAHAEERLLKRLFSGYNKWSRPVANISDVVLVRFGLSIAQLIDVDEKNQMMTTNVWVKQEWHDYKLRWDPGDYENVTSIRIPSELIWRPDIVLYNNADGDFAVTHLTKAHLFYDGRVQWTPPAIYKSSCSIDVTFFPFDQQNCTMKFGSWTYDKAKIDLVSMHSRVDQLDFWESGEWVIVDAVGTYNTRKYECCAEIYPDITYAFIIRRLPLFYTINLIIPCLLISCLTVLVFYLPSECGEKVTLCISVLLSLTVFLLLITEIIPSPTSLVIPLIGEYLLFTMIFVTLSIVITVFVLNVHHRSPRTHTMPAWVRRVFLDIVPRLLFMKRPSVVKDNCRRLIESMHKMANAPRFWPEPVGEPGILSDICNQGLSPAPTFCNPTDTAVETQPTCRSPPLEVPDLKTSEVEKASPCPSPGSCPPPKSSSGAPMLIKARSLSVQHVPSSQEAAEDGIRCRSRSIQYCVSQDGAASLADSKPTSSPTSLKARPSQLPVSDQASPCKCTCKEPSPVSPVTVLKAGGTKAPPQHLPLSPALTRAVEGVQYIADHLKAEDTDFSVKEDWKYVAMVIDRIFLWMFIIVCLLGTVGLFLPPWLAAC
# Sequence of Neuronal acetylcholine receptor; alpha4/beta2 (P12390 whole entry): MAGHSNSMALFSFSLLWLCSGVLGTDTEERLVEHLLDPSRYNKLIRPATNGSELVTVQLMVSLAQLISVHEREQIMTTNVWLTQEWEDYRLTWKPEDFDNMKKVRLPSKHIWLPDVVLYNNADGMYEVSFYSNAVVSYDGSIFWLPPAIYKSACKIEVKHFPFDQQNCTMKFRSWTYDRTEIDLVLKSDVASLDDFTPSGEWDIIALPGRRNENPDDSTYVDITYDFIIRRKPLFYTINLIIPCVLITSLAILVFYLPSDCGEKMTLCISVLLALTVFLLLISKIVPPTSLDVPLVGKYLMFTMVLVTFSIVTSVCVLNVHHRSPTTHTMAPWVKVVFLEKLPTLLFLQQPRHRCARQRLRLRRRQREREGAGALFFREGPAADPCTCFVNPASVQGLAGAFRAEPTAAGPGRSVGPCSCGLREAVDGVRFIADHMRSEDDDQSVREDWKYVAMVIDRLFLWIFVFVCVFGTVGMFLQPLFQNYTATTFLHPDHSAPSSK
# Procedure, shortened: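 Rat cortex membranes were washed twice by homogenisation in pH 7.4 phosphate/1 M NaCl/EDTA/EGTA/PMSF buffer and 60,000g spins, then resuspended in pH 7 Tris buffer. Nonspecific binding used 100 nM epibatidine. Filtered on PEI-soaked GF/C. Ki from three independent competition curves (LIGAND).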
# Sequence of Muscarinic acetylcholine receptor M3 (Homo sapiens) (P20309 whole entry, looked up): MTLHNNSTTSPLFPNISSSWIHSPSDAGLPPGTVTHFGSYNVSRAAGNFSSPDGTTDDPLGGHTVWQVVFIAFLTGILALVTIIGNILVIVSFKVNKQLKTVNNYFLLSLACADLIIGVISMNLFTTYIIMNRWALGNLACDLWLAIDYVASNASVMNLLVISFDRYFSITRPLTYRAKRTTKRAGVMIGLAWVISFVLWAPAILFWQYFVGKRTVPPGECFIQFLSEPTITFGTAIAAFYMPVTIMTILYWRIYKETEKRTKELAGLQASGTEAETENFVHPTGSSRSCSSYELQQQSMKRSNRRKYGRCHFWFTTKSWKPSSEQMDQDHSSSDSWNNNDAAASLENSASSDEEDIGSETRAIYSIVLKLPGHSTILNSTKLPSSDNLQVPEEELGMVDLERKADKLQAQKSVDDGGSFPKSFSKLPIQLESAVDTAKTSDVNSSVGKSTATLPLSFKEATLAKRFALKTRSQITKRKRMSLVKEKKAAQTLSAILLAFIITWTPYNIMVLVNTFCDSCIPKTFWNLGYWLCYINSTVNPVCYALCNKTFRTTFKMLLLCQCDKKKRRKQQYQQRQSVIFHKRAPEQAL
Structure (SMILES),Activity [1] [%],Activity [2] [%],Activity [3] [%],Ki [4] [µM],Activity [5] [%],Activity [6] [%],Ki [7] [µM]
CC1=NO[C@@H]([C@@H]2CCCN2)C1,< 50,< 50,< 50,40,< 50,< 50,18
BrC1=NO[C@@H]([C@@H]2CCCN2)C1,< 50,< 50,< 50,35,< 50,< 50,4.2
COC1=NO[C@@H]([C@@H]2CCCN2C)C1,< 50,< 50,< 50,2.9,< 50,< 50,10.3
CC(C)(C)OC1=NO[C@H]([C@@H]2CCCN2)C1,< 50,< 50,< 50,> 500,< 50,< 50,184
CC1=NO[C@H]([C@@H]2CCCN2)C1,< 50,< 50,< 50,0.44,< 50,< 50,5.1
CN1CCC[C@H]1[C@H]1CC(Br)=NO1,< 50,< 50,< 50,43,< 50,< 50,3.8
COC1=NO[C@@H]([C@@H]2CCCN2)C1,< 50,< 50,< 50,277,< 50,< 50,28
CC1=NO[C@@H]([C@@H]2CCCN2C)C1,< 50,< 50,< 50,325,< 50,< 50,12
COC1=NO[C@H]([C@@H]2CCCN2)C1,< 50,< 50,< 50,11.3,< 50,< 50,50
